Values belong to the molecule of their own block, whether it stands above or below them. Calls of active or inactive are those of the source. The rule behind the calls is not given here.
What was measured:
[1] = tested on: HCT-15; assay: Cytotoxicity against human HCT-15 cells assessed as reduction in cell viability; type: functional, cell-based
[2] = tested on: HCT-15; assay: Cytotoxicity against human HCT-15 cells assessed as reduction in cell viability incubated for 4 hrs by MTT assay; type: functional, cell-based; conditions: HCT-15, 4 h
[3] = tested on: SK-MEL-28; assay: Induction of apoptosis in human SK-MEL-28 cells assessed as cell membrane disruption at 1.73 to 6.92 uM incubated for 48 hrs by AO/EB staining based fluorescence microscopy; type: functional; conditions: dose 1.73-6.92 µM
Outline: (§1)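 SK-MEL-28 plated at 1×10^6 cells/mL and treated at several concentrations for 48 h. Acridine orange and ethidium bromide added at 10 µg/ml, and cells imaged at once by fluorescence microscopy (ex 488/em 550 nm), 20X.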

[4] = tested on: SK-MEL-28; assay: Induction of cell cycle arrest in human SK-MEL-28 cells assessed as accumulation of cells at G0/G1 phase at 6.92 uM incubated for 48 hrs by flow cytometry (reference value: 79.59%); type: functional
[5] = tested on: SK-MEL-28; assay: Induction of apoptosis in human SK-MEL-28 cells assessed as nucleus fragmentation at 1.73 to 6.92 uM incubated for 48 hrs by DAPI staining based fluorescence microscopy; type: functional, cell-based; conditions: dose 1.73-6.92 µM
Outline: (§2)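 SK-MEL-28 exposed 48 h, then PBS-washed, fixed in 4% paraformaldehyde, permeabilized with 0.1% Triton X for 15 min and stained with 10 µg/mL DAPI. Nuclei viewed by fluorescence (ex 359/em 461 nm), 20X, with untreated controls.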

[6] = Selectivity index, ratio of IC50 for cytotoxicity against human BEAS-2B cells to IC50 for cytotoxicity against human HCT-116 cells; type: functional
[7] = tested on: SK-MEL-28; assay: Induction of apoptosis in human SK-MEL-28 cells assessed as early apoptotic cells measured after 48 hrs by annexin-V-FITC/PI double staining based flow cytometric analysis; type: functional, cell-based; conditions: dose 1.73-6.92 µM
Outline: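 1×10^6 SK-MEL-28 cells treated at various concentrations for 48 h. Cells trypsinized with supernatant retained and washed twice in ice-cold PBS. Stained with annexin V-FITC and PI in binding buffer for 15 min at room temperature in the dark, kept on ice, and analysed by flow cytometry.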

[8] = tested on: SK-MEL-28; assay: Induction of cell cycle arrest in human SK-MEL-28 cells assessed as accumulation of cells at G0/G1 phase at 1.73 uM incubated for 48 hrs by flow cytometry (reference value: 79.59%); type: functional
[9] = tested on: SK-MEL-28; assay: Induction of cell cycle arrest in human SK-MEL-28 cells assessed as accumulation of cells at S phase at 6.92 uM incubated for 48 hrs by flow cytometry (reference value: 6.34%); type: functional
[10] = Cytotoxicity against human BEAS-2B cells assessed as reduction in cell viability measured after 48 hrs by MTT assay; type: toxicity, cell-based
Outline: (§3)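 Cells kept in medium with 10% FBS and 1% antibiotic–antimycotic at 37 °C, 5% CO2. Seeded at 3000–4000 cells/well, grown overnight, then given fresh medium with a range of concentrations (diluted from 10 mM DMSO stocks) for 48 h. MTT (0.5 mg/mL) added for 3–4 h at 37 °C. Formazan dissolved in DMSO and absorbance read at 570 nm.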

[11] = tested on: SK-MEL-28; assay: Induction of cell cycle arrest in human SK-MEL-28 cells assessed as accumulation of cells at G2/M phase at 1.73 uM incubated for 48 hrs by flow cytometry (reference value: 13.14%); type: functional
[12] = tested on: SK-MEL-28; assay: Induction of apoptosis in human SK-MEL-28 cells assessed as morphological changes measured after 48 hrs by AO/EB staining based microscopic analysis; type: functional, cell-based; conditions: dose 1.73-6.92 µM; outline: as §1
[13] = tested on: SK-MEL-28; assay: Induction of cell cycle arrest in human SK-MEL-28 cells assessed as accumulation of cells at G2/M phase at 3.46 uM incubated for 48 hrs by flow cytometry (reference value: 13.14%); type: functional
[14] = tested on: SK-MEL-28; assay: Induction of apoptosis in human SK-MEL-28 cells assessed as increase in red fluorescence at 1.73 to 6.92 uM incubated for 48 hrs by AO/EB staining based fluorescence microscopy; type: functional, cell-based; conditions: dose 1.73-6.92 µM; outline: as §1
[15] = tested on: B16-F10; assay: Cytotoxicity against mouse B16-F10 cells assessed as reduction in cell viability measured after 48 hrs by MTT assay; type: functional, cell-based; conditions: B16-F10, 48 h; outline: as §3
[16] = tested on: SK-MEL-28; assay: Induction of cell cycle arrest in human SK-MEL-28 cells assessed as accumulation of cells at S phase at 3.46 uM incubated for 48 hrs by flow cytometry (reference value: 6.34%); type: functional
[17] = tested on: A549; assay: Cytotoxicity against human A549 cells assessed as reduction in cell viability measured after 48 hrs by MTT assay; type: functional, cell-based; conditions: A549, 48 h; outline: as §3
[18] = target: Tubulin; assay: Inhibition of tubulin polymerization (unknown origin) at 1.73 to 6.92 uM measured after 1 hr; type: protein-complex assay, Homo sapiens
Outline: (§4)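 Fluorescence-based tubulin polymerization kit: tubulin, GTP and tubulin glycerol buffer mixed and added to compound (from 10x stocks), enhancer and inhibitor reference standards, and blanks in a plate prewarmed to 37 °C. Read kinetically for 1 h at ex 360/em 450 nm.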

[19] = tested on: SK-MEL-28; assay: Induction of apoptosis in human SK-MEL-28 cells assessed as budding nucleus at 1.73 to 6.92 uM incubated for 48 hrs by DAPI staining based fluorescence microscopy; type: functional, cell-based; conditions: dose 1.73-6.92 µM; outline: as §2
[20] = tested on: SK-MEL-28; assay: Induction of cell cycle arrest in human SK-MEL-28 cells assessed as accumulation of cells at G2/M phase at 6.92 uM incubated for 48 hrs by flow cytometry (reference value: 13.14%); type: functional
[21] = tested on: SK-MEL-28; assay: Induction of apoptosis in human SK-MEL-28 cells assessed as reduction in live cells at 1.73 to 6.92 uM after 48 hrs by phase contrast microscopic analysis; type: functional, cell-based; conditions: dose 1.73-6.92 µM
Outline: (§5)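 SK-MEL-28 cells plated at 1×10^6 cells/mL, allowed to adhere overnight, then exposed to several concentrations for 48 h. Bright-field imaging at 20X to score cell shrinkage, deformation and viable cell number.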

[22] = tested on: HCT-116; assay: Cytotoxicity against human HCT-116 cells assessed as reduction in cell viability measured after 48 hrs by MTT assay; type: functional, cell-based; conditions: HCT-116, 48 h; outline: as §3
[23] = tested on: SK-MEL-28; assay: Induction of cell cycle arrest in human SK-MEL-28 cells assessed as accumulation of cells at G0/G1 phase at 3.46 uM incubated for 48 hrs by flow cytometry (reference value: 79.59%); type: functional
[24] = tested on: SK-MEL-28; assay: Induction of apoptosis in human SK-MEL-28 cells assessed as blebbing nucleus at 1.73 to 6.92 uM incubated for 48 hrs by DAPI staining based fluorescence microscopy; type: functional, cell-based; conditions: dose 1.73-6.92 µM; outline: as §2
[25] = Selectivity index, ratio of IC50 for cytotoxicity against human BEAS-2B cells to IC50 for cytotoxicity against human SK-MEL-28 cells; type: functional
[26] = tested on: SK-MEL-28; assay: Potency index, ratio of sunitinib IC50 to test compound IC50 for cytotoxicity against human SK-MEL-28 cells assessed as reduction in cell viability measured after 48 hrs by MTT assay; type: functional
[27] = tested on: SK-MEL-28; assay: Induction of apoptosis in human SK-MEL-28 cells assessed as cellular shrinkage at 1.73 to 6.92 uM after 48 hrs by phase contrast microscopic analysis; type: functional, cell-based; conditions: dose 1.73-6.92 µM; outline: as §5
[28] = tested on: SK-MEL-28; assay: Cytotoxicity against human SK-MEL-28 cells assessed as reduction in cell viability measured after 48 hrs by MTT assay; type: functional, cell-based; conditions: SK-MEL-28, 48 h; outline: as §3
[29] = Selectivity index, ratio of IC50 for cytotoxicity against human BEAS-2B cells to IC50 for cytotoxicity against human A549 cells; type: functional
[30] = tested on: SK-MEL-28; assay: Induction of cell cycle arrest in human SK-MEL-28 cells assessed as accumulation of cells at S phase at 1.73 uM incubated for 48 hrs by flow cytometry (reference value: 6.34%); type: functional
[31] = tested on: SK-MEL-28; assay: Induction of apoptosis in human SK-MEL-28 cells assessed as horseshoe-shaped nucleus at 1.73 to 6.92 uM incubated for 48 hrs by DAPI staining based fluorescence microscopy; type: functional, cell-based; conditions: dose 1.73-6.92 µM; outline: as §2
[32] = Selectivity index, ratio of IC50 for cytotoxicity against human BEAS-2B cells to IC50 for cytotoxicity against mouse B16-F10 cells; type: functional
[33] = tested on: SK-MEL-28; assay: Induction of apoptosis in human SK-MEL-28 cells assessed as nuclear condensation at 1.73 to 6.92 uM incubated for 48 hrs by DAPI staining based fluorescence microscopy; type: functional, cell-based; conditions: dose 1.73-6.92 µM; outline: as §2
[34] = tested on: SK-MEL-28; assay: Induction of apoptosis in human SK-MEL-28 cells assessed as apoptotic body formation at 1.73 to 6.92 uM incubated for 48 hrs by AO/EB staining based fluorescence microscopy; type: functional, cell-based; conditions: dose 1.73-6.92 µM; outline: as §1
[35] = tested on: SK-MEL-28; assay: Induction of apoptosis in human SK-MEL-28 cells assessed as increase in ROS level incubated for 48 hrs by DCFDA staining based fluorescence microscopic assay; type: functional, cell-based; conditions: dose 1.73-6.92 µM
Outline: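 SK-MEL-28 seeded at 1×10^6 cells/well and treated at several concentrations for 48 h at 37 °C. DCFDA (10 µM) loaded for 30 min at 37 °C, excess washed off with PBS, and green DCF fluorescence imaged (ex 498/em 530 nm), 20X.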

[36] = tested on: SK-MEL-28; assay: Induction of apoptosis in human SK-MEL-28 cells assessed as change in cell shape at 1.73 to 6.92 uM after 48 hrs by phase contrast microscopic analysis; type: functional, cell-based; conditions: dose 1.73-6.92 µM; outline: as §5
[37] = target: Tubulin (Homo sapiens) (UniProt P68371+Q9H4B7+P0DPH7+P68366+Q13509+Q71U36+P04350+Q3ZCM7+P07437+P68363+Q9BQE3+Q6PEY2+Q13885+Q9BVA1+Q9BUF5); assay: Inhibition of tubulin polymerization (unknown origin) at 1.73 to 6.92 uM measured after 1 hr relative to control; type: protein-complex assay; conditions: dose 1.73-6.92 µM; outline: as §4
[38] = Cytotoxicity against multidrug resistance human U87 cells assessed as cell growth inhibition; type: functional, cell-based, U-87MG ATCC; conditions: U-87 MG
[39] = tested on: PC-3; assay: Cytotoxicity against multidrug resistance human PC-3 cells assessed as cell growth inhibition; type: functional, cell-based
[40] = tested on: SK-OV-3; assay: Cytotoxicity against multidrug resistance human SK-OV-3 cells assessed as cell growth inhibition; type: functional, cell-based
[41] = target: Tubulin; assay: Inhibition of tubulin polymerization (unknown origin); type: cell-based, Homo sapiens
[42] = tested on: HeLa; assay: Cytotoxicity against human HeLa cells assessed as reduction in cell viability; type: functional, cell-based

Compound: COc1ccc(CC/N=C2/NC(=O)/C(=C\c3c[nH]c4ccc(Br)cc34)S2)cc1
IC50 [1]: 920 nM
IC50 [2]: 920 nM

IC50 [18]: < 1730 nM
inhibition [37]: 60%
Compound: O=C1CS/C(=N\c2cc(-c3c[nH]c4ccccc34)nn2-c2cccc(Cl)c2)N1
Activity [3]: Active
Activity [4]: 77.01%
Activity [5]: Active
Ratio IC50 [6]: 1.76
Activity [7]: Dose-Dependent Effect
Activity [8]: 77.35%
Activity [9]: 5.7%
IC50 at 48 h [10]: 15900 nM
Activity [11]: 14.31%
Activity [12]: Dose-Dependent Effect
Activity [13]: 16.11%
Activity [14]: Active
IC50 [15]: 10800 nM
Activity [16]: 6.73%
IC50 [17]: 11500 nM
Activity [19]: Active
Activity [20]: 16.39%
Activity [21]: Active
IC50 [22]: 9020 nM
Activity [23]: 77.33%
Activity [24]: Active
Ratio IC50 [25]: 4.59
Ratio IC50 [26]: 1.5
Activity [27]: Active
IC50 [28]: 3460 nM
Ratio IC50 [29]: 1.38
Activity [30]: 6.73%
Activity [31]: Active
Ratio IC50 [32]: 1.47
Activity [33]: Active
Activity [34]: Active
Activity [35]: Dose-Dependent Effect
Activity [36]: Active

Compound: O=C(Nc1ccncc1)C(=O)c1cn(Cc2ccc(Cl)cc2)c2ccccc12 [INDIBULIN]
IC50 [38]: 77 nM
IC50 [39]: 64 nM
IC50 [40]: 36 nM

IC50 [41]: 350 nM
Compound: CCOc1ccc(-c2n[nH]cc2-c2cc(OC)c(OC)c(OC)c2)cc1

Compound: COc1cc(NC(=O)/C=C/c2cc(-c3cc(OC)c(OC)c(OC)c3)n[nH]2)cc(OC)c1OC
IC50 [42]: 400 nM
